Unmarked numbers belong to inactive results. Results filed as inconclusive are left out. Calls of active or inactive are those of the source.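 The calls were made as follows, unless noted: active = cell viability at or below a set limit in both duplicate runs, the limit being the all-compound median minus 4 SD (cut at about 23% in these data, passing the limit was not always enough); inconclusive = no clear call, values can overlap the other calls; inactive = the rest.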

This is an account of results in PubChem BioAssay.

Test [1] in a line: OD615 S. cerevisiae growth inhibition, permissive medium, pilot counter-assay, permissive growth control for S. cerevisiae lifespan shortening project (AID 705;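 active = growth inhibition above 25% in both replicates, a cutoff set 3 SD above the mean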). The following applies: OD615, 24 h, at 10 µM, active compounds read high. In short, it runs like this:
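System – S. cerevisiae with engineered DeaD lifespan system · Buffer or medium – SC raffinose/galactose permissive medium · Schedule – cells pre-grown 4 h, then 24 h compound exposure, 30 °C humidified · Technique – culture turbidity as optical density at 615 nm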

A short description of test [2]: Restrictive medium S. cerevisiae growth inhibition, OD615, pilot screen of yeast lifespan reduction project, restrictive growth control (AID 706;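 active = growth inhibition above a set limit, 3 SD over mean compound inhibition, in both replicates, cut at about 43% in these data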;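 also: modified DeaD lifespan yeast strain shifted to restrictive glucose medium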). The following applies: OD615, 48 h, at 10 µM, active compounds read high. In short, it runs like this:
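Material: engineered S. cerevisiae DeaD strain / Medium: glucose-based CSMM-D restrictive medium / Compound: single dose of 10 µM compound final, 0.25% DMSO / Timing: 4 h pre-incubation, 48 h exposure at 30 °C / Technique: OD615 absorbance reading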

Test [3] is described as follows: viability gain of MRP-1-high H69AR cells under doxorubicin, pilot screen, MRP-1 activator project, CellTiter-Glo, duplicate (AID 807;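 active = viability increase at or above a cutoff of the median across tested compounds plus 3 SD, cut at about 8.5% in these data, passing the limit was not always enough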;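 also: compound pretreatment 18-22 h then 72 h combined with doxorubicin; 0% = doxorubicin alone and 100% = vehicle without doxorubicin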). The note with it: H69AR viability with doxorubicin, CellTiter-Glo luminescence; at 10 µM; active compounds read high.
Test [4] in a line: growth suppression of beta-catenin knockout HCT116, pilot screen, human colon tumor cells (AID 823).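 Also: 0% = wells killed by 20 µM Hyamine and 100% = untreated DMSO cell wells.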 The following applies: CellTiter-Glo, 60 h, at 10 µM, active compounds read low. (Cellular ATP, detected with luciferase, serves as a proxy for viable cell number.)
Test [5] can be described thus: growth suppression of PTEN-deleted HCT116, pilot screen, cell-based, HCT116 clonal line, CellTiter-Glo (AID 824;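 active = viability at or below 27.92% in each of two runs, the all-compound median minus 4 SD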;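 also: 0% = 20 µM Hyamine control and 100% = vehicle cell control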). The following applies: 60 h, at 10 µM, active compounds read low.
Test [6] is described as follows: RAM signaling pathway blockade in yeast – S. cerevisiae, Pdr1DBD-CYC8 efflux-inhibited sensitized strain, primary screen (AID 1298;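 active = RAM network inhibition above 8.4% in each of two replicates, 3 SD over the compound average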;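 also: 0% = DMSO untreated cells without growth and 100% = 10 µM 1-NA-PP1 full growth; higher means more yeast growth rescued from 5-FOA killing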). The following applies: S. cerevisiae cbk1-as DSE1-URA3 strain, 5-FOA growth OD615, 2 d; at 50 µM; active compounds read high.

A word on the viability: it is a read-out of living cells in per cent, often relative to untreated cells. In the case of `COc1ccc(-c2cc(C(F)(F)F)nc(S(C)(=O)=O)n2)cc1OC`, the growth inhibition is -23.4% in test [1] and -9.75% in test [2]. Besides, in test [3], the viability increase is -7.11%. In addition, the viability in test [4] was 14.5% (active); in test [5] it was 48.7%. Also, the RAM network inhibition in test [6] was -0.26%.

`Clc1cc(Br)ccc1OCCOCCN1CCOCC1`: the growth inhibition in test [1] is -3.75%; in test [2], 2.38%. In addition, the viability increase in test [3] was 0.57%. Besides, the viability is 93.5% in test [4] and 91.7% in test [5]. For the same compound, in test [6], the RAM network inhibition was 0.08%.

Consider `COc1ccc(C(=O)CSc2nnc(-c3ccccc3)o2)cc1`, for which the results for the growth inhibition in test [1] and in test [2] were 4.92% and 15.3%, respectively. Moreover, in test [3], the viability increase was -0.88%. For the same compound, the viability in test [4] is 95.6%; in test [5], 88.8%. The RAM network inhibition in test [6] is 7.56%.

With `Cn1c(Cn2c(=O)sc3ccccc32)nnc1SCc1ccccc1`, the growth inhibition in test [1] was -3.71%; in test [2] it was -6.89%. Moreover, in test [3], the viability increase was 0.76%. The values for the viability in test [4] and in test [5] were 72.9% and 71.2%, respectively. In addition, in test [6], the RAM network inhibition is 4.4%.

In the case of `CCCCCOC(=O)CSc1nc2c(c(=O)[nH]c(=O)n2C)n1Cc1ccc(Cl)cc1`, the growth inhibition was 11.9% in test [1] and 23.6% in test [2]. Moreover, in test [3], the viability increase was -3.26%. For the same compound, the viability in test [4] was 93.2%; in test [5] it was 84.7%. Moreover, the RAM network inhibition in test [6] was 2.16%.

Take `COc1cc(C(=O)NCCc2cn3ccc(C)cc3n2)cc(OC)c1OC`: the figures for the growth inhibition in test [1] and in test [2] were -4.97% and 4.06%, respectively. In addition, the viability increase in test [3] is -4.28%. The viability in test [4] is 96.5%; in test [5], 95.9%. The RAM network inhibition in test [6] is 2.94%.

Take `OC(COCC1COc2ccccc2O1)CN1CCc2ccccc2C1` (stereo unspecified): the values for the growth inhibition in test [1] and in test [2] were -28.7% and -12.5%, respectively. The viability increase in test [3] is -2.72%. Also, the viability is 86.4% in test [4] and 90.8% in test [5]. In addition, in test [6], the RAM network inhibition is 1.37%.

On to `Cc1cc(NC(=O)CSc2nc3c(c(=O)n2CCc2ccccc2)SC(C)C3)no1` (stereo unspecified), for which the values for the growth inhibition in test [1] and in test [2] were -12.6% and -12.3%, respectively. In test [3], the viability increase is -1.68%. Also, the figures for the viability in test [4] and in test [5] were 89.5% and 96.6%, respectively. In test [6], the RAM network inhibition is 5.21%.

Consider `C=CCn1c(SCC(=O)c2cccs2)nc2sc(CC)cc2c1=O`, for which the growth inhibition in test [1] is -5.62%; in test [2] it was 5.1%. In test [3], the viability increase is -1.39%. Besides, the viability in test [4] is 76.8%; in test [5], 83.3%. For the same compound, the RAM network inhibition in test [6] was 7.45%.

Take `CCOc1ccc(-n2nnc3c(=O)n(CC(=O)N4CCCc5ccccc54)cnc32)cc1`: the growth inhibition in test [1] was -3.47%; in test [2] it was -10.2%. The viability increase in test [3] was -0.3%. In addition, the viability in test [4] was 85.3%; in test [5], 84%. The RAM network inhibition in test [6] is 2.69%.

As for `Cc1cc(C)cc(NC(=O)CSc2nnc(Cn3c(=O)sc4ccccc43)n2C)c1`, the growth inhibition in test [1] is -6.84%; in test [2], -21.8%. Further, the viability increase in test [3] is -2.93%. For the same compound, the viability is 98.2% in test [4] and 94.9% in test [5]. In addition, the RAM network inhibition in test [6] was 1.37%.

As to `CCOC(=O)CNc1nc(C(C)(C)C)nc2c1nnn2Cc1ccccc1Cl`, the figures for the growth inhibition in test [1] and in test [2] were 1.73% and -3.68%, respectively. Further, in test [3], the viability increase was -1.19%. Besides, the viability in test [4] was 78%; in test [5], 76.2%. Besides, the RAM network inhibition in test [6] was 9.74%.

Consider `CCCSc1nc2c(cnn2-c2ccccc2)c(=O)[nH]1`, for which the results for the growth inhibition in test [1] and in test [2] were -12.6% and -17.8%, respectively. In addition, the viability increase in test [3] is -0.89%. For the same compound, the figures for the viability in test [4] and in test [5] were 105% and 95.7%, respectively. The RAM network inhibition in test [6] was -0.83%.

On to `CN(CC(=O)N1CCc2ccccc2C1)S(=O)(=O)c1ccc2c(c1)c(=O)n(C)c(=O)n2C`, for which the growth inhibition in test [1] is -12.3%; in test [2], -9.22%. Further, in test [3], the viability increase is -3.24%. For the same compound, the viability in test [4] is 98.4%; in test [5], 90.2%. Also, the RAM network inhibition in test [6] was 5.95%.

As for `CCOC(=O)c1c(C)[nH]c(C(=O)COc2ccc3c(c2)OCO3)c1C`, the results for the growth inhibition in test [1] and in test [2] were 1.84% and -1.24%, respectively. In addition, in test [3], the viability increase is -2.79%. Moreover, the viability in test [4] is 91.2%; in test [5], 87.5%. For the same compound, the RAM network inhibition in test [6] was 5.07%.

Regarding `COc1ccc(-c2cn3c(C)c(C(=O)N4CCN(c5ccc(F)cc5)CC4)sc3n2)cc1`, the growth inhibition is -0.17% in test [1] and -2.07% in test [2]. In test [3], the viability increase was 0.81%. Besides, the viability in test [4] is 101%; in test [5], 103%. The RAM network inhibition in test [6] was 5.28%.
